Experimental data published in ChEMBL document CHEMBL1154352, “Toll-like receptor 7 selective synthetic oligoribonucleotide agonists: synthesis and structure-activity relationship studies” (J Med Chem, 2009).
Active and inactive are the calls of the source. The rule behind the calls is not given here.

Tests used:
[1] = Metabolic stability in human serum assessed as full length product remaining after 10 mins by HPLC; assay type: ADME, cell-free; settings: read-out: Stability
Method in brief: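 About 0.5 A260 units compound in 1% human serum in PBS, 37 °C; aliquot taken at 10 min, analysed by anion-exchange HPLC for percent intact full-length product.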

[2] = species: Homo sapiens; assay: Ratio of human TLR7 activity to human TLR8 activity
Method in brief: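 TLR7/TLR8 ratio computed from fold NF-κB (SEAP reporter) activation in HEK293 cells stably expressing human TLR7 versus TLR8, compounds at 50 μg/mL, 18 h exposure; representative of three independent experiments.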

[3] = biological target: T1, Toll-like receptor 9 (Mus musculus) (UniProt Q9EQU3); assay: Activation of mouse TLR9 expressed in HEK293 assessed as induction of NF-kappaB activity reporter gene assay; assay type: cell-based
T1 sequence (whole entry): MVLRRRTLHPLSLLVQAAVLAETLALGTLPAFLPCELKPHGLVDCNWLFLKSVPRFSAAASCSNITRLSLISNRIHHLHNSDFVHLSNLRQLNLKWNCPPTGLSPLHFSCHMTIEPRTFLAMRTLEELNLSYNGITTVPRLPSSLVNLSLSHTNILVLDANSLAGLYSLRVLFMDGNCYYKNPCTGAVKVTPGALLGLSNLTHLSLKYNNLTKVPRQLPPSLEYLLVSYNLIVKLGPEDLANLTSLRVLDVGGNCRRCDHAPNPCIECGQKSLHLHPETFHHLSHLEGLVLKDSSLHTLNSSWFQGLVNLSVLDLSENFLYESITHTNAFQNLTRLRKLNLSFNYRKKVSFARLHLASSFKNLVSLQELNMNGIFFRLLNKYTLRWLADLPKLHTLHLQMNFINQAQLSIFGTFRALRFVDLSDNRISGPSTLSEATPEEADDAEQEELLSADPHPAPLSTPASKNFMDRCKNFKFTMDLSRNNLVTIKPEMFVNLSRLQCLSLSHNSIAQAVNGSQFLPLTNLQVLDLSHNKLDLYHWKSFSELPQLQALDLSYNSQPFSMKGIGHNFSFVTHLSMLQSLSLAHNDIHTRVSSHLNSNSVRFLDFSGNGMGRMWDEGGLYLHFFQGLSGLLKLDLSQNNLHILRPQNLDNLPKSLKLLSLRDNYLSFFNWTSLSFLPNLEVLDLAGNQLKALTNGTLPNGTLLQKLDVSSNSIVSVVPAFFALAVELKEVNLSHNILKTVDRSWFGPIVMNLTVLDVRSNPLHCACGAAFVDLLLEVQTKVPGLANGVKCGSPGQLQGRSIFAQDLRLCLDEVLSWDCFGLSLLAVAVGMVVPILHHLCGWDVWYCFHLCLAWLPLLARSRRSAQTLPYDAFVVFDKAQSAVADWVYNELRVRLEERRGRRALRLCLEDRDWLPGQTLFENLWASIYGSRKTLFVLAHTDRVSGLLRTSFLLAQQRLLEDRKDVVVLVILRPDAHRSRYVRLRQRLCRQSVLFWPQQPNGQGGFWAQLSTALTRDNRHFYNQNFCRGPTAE

[4] = test system: Splenocyte; assay: Immunomodulatory activity in C57BL/6 mouse splenocytes bearing TLR7 receptor assessed as IL6 release at 100 ug/ml after 24 hrs by ELISA; assay type: functional, cell-based
Method in brief: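 C57BL/6 splenocytes in RPMI 1640 with 10% FBS, penicillin/streptomycin, 2 mM L-glutamine, plated at 5 × 10^6 cells/mL; compounds in PBS added, 37 °C for 24 h. Supernatant IL-12 and IL-6 by ELISA; representative of three independent experiments.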

| remaining at 10 min [1] [%] | Ratio [2] | Activity [3] | Activity [4] | Structure (SMILES) |
| --- | --- | --- | --- | --- |
| 84 | 3 | inactive | Active | Nc1ccn([C@@H]2O[C@H](COP(=O)(S)O[C@H]3[C@@H](O)[C@H](n4cnc5c(N)ncnc54)O[C@@H]3CO)[C@@H](OP(=O)(S)OC[C@H]3O[C@@H](n4ccc(=O)[nH]c4=O)[C@H](O)[C@@H]3OP(=O)(S)OC[C@H]3O[C@@H](n4ccc(=O)[nH]c4=O)[C@H](O)[C@@H]3OP(=O)(S)OC[C@H]3O[C@@H](n4ccc5c(=O)[nH]c(N)nc54)[C@H](O)[C@@H]3OP(=O)(S)OC[C@H]3O[C@@H](n4cnc5c(N)ncnc54)[C@H](O)[C@@H]3OP(=O)(S)OC[C@H]3O[C@@H](n4cnc5c(N)ncnc54)[C@H](O)[C@@H]3OP(=O)(S)OC[C@H]3O[C@@H](n4ccc(N)nc4=O)[C@H](O)[C@@H]3OP(=O)(S)OC[C@H]3O[C@@H](n4ccc(=O)[nH]c4=O)[C@H](O)[C@@H]3OP(=O)(S)OC[C@H]3O[C@@H](n4ccc(=O)[nH]c4=O)[C@H](O)[C@@H]3OP(=O)(S)OC[C@H]3O[C@@H](n4ccc5c(=O)[nH]c(N)nc54)[C@H](O)[C@@H]3OP(=O)(S)OCC(O)COP(=O)(S)O[C@H]3[C@@H](O)[C@H](n4ccc5c(=O)[nH]c(N)nc54)O[C@@H]3COP(=O)(S)O[C@H]3[C@@H](O)[C@H](n4ccc(=O)[nH]c4=O)O[C@@H]3COP(=O)(S)O[C@H]3[C@@H](O)[C@H](n4ccc(=O)[nH]c4=O)O[C@@H]3COP(=O)(S)O[C@H]3[C@@H](O)[C@H](n4ccc(N)nc4=O)O[C@@H]3COP(=O)(S)O[C@H]3[C@@H](O)[C@H](n4cnc5c(N)ncnc54)O[C@@H]3COP(=O)(S)O[C@H]3[C@@H](O)[C@H](n4cnc5c(N)ncnc54)O[C@@H]3COP(=O)(S)O[C@H]3[C@@H](O)[C@H](n4ccc5c(=O)[nH]c(N)nc54)O[C@@H]3COP(=O)(S)O[C@H]3[C@@H](O)[C@H](n4ccc(=O)[nH]c4=O)O[C@@H]3COP(=O)(S)O[C@H]3[C@@H](O)[C@H](n4ccc(=O)[nH]c4=O)O[C@@H]3COP(=O)(S)O[C@H]3[C@@H](O)[C@H](n4ccc(N)nc4=O)O[C@@H]3COP(=O)(S)O[C@H]3[C@@H](O)[C@H](n4cnc5c(N)ncnc54)O[C@@H]3CO)[C@H]2O)c(=O)n1 (some centres not stated) |
| 83 | 21.7 | inactive | Active | Nc1ccn([C@@H]2O[C@H](COP(=O)(S)O[C@H]3[C@@H](O)[C@H](n4cnc5c(N)ncnc54)O[C@@H]3COP(=O)(S)O[C@H]3[C@@H](O)[C@H](n4cnc5c(N)ncnc54)O[C@@H]3CO)[C@@H](OP(=O)(S)OC[C@H]3O[C@@H](n4ccc(=O)[nH]c4=O)[C@H](O)[C@@H]3OP(=O)(S)OC[C@H]3O[C@@H](n4ccc5c(=O)[nH]c(N)nc54)[C@H](O)[C@@H]3OP(=O)(S)OC[C@H]3O[C@@H](n4ccc(N)nc4=O)[C@H](O)[C@@H]3OP(=O)(S)OC[C@H]3O[C@@H](n4ccc5c(=O)[nH]c(N)nc54)[C@H](O)[C@@H]3OP(=O)(S)OC[C@H]3O[C@@H](n4cnc5c(N)ncnc54)[C@H](O)[C@@H]3OP(=O)(S)OC[C@H]3O[C@@H](n4ccc(N)nc4=O)[C@H](O)[C@@H]3OP(=O)(S)OC[C@H]3O[C@@H](n4ccc(=O)[nH]c4=O)[C@H](O)[C@@H]3OP(=O)(S)OC[C@H]3O[C@@H](n4ccc(=O)[nH]c4=O)[C@H](O)[C@@H]3OP(=O)(S)OCC(O)COP(=O)(S)O[C@H]3[C@@H](O)[C@H](n4ccc(=O)[nH]c4=O)O[C@@H]3COP(=O)(S)O[C@H]3[C@@H](O)[C@H](n4ccc(=O)[nH]c4=O)O[C@@H]3COP(=O)(S)O[C@H]3[C@@H](O)[C@H](n4ccc(N)nc4=O)O[C@@H]3COP(=O)(S)O[C@H]3[C@@H](O)[C@H](n4cnc5c(N)ncnc54)O[C@@H]3COP(=O)(S)O[C@H]3[C@@H](O)[C@H](n4ccc5c(=O)[nH]c(N)nc54)O[C@@H]3COP(=O)(S)O[C@H]3[C@@H](O)[C@H](n4ccc(N)nc4=O)O[C@@H]3COP(=O)(S)O[C@H]3[C@@H](O)[C@H](n4ccc5c(=O)[nH]c(N)nc54)O[C@@H]3COP(=O)(S)O[C@H]3[C@@H](O)[C@H](n4ccc(=O)[nH]c4=O)O[C@@H]3COP(=O)(S)O[C@H]3[C@@H](O)[C@H](n4ccc(N)nc4=O)O[C@@H]3COP(=O)(S)O[C@H]3[C@@H](O)[C@H](n4cnc5c(N)ncnc54)O[C@@H]3COP(=O)(S)O[C@H]3[C@@H](O)[C@H](n4cnc5c(N)ncnc54)O[C@@H]3CO)[C@H]2O)c(=O)n1 (some centres not stated) |
| 79 | 7 | inactive | Active | Nc1ccn([C@@H]2O[C@H](COP(=O)(S)O[C@H]3[C@@H](O)[C@H](n4cnc5c(N)ncnc54)O[C@@H]3CO)[C@@H](OP(=O)(S)OC[C@H]3O[C@@H](n4ccc(=O)[nH]c4=O)[C@H](O)[C@@H]3OP(=O)(S)OC[C@H]3O[C@@H](n4ccc5c(=O)[nH]c(N)nc54)[C@H](O)[C@@H]3OP(=O)(S)OC[C@H]3O[C@@H](n4cnc5c(N)ncnc54)[C@H](O)[C@@H]3OP(=O)(S)OC[C@H]3O[C@@H](n4ccc5c(=O)[nH]c(N)nc54)[C@H](O)[C@@H]3OP(=O)(S)OC[C@H]3O[C@@H](n4cnc5c(N)ncnc54)[C@H](O)[C@@H]3OP(=O)(S)OC[C@H]3O[C@@H](n4ccc5c(=O)[nH]c(N)nc54)[C@H](O)[C@@H]3OP(=O)(S)OC[C@H]3O[C@@H](n4ccc(N)nc4=O)[C@H](O)[C@@H]3OP(=O)(S)OC[C@H]3O[C@@H](n4ccc(=O)[nH]c4=O)[C@H](O)[C@@H]3OP(=O)(S)OC[C@H]3O[C@@H](n4ccc(=O)[nH]c4=O)[C@H](O)[C@@H]3OP(=O)(S)OCC(O)COP(=O)(S)O[C@H]3[C@@H](O)[C@H](n4ccc(=O)[nH]c4=O)O[C@@H]3COP(=O)(S)O[C@H]3[C@@H](O)[C@H](n4ccc(=O)[nH]c4=O)O[C@@H]3COP(=O)(S)O[C@H]3[C@@H](O)[C@H](n4ccc(N)nc4=O)O[C@@H]3COP(=O)(S)O[C@H]3[C@@H](O)[C@H](n4ccc5c(=O)[nH]c(N)nc54)O[C@@H]3COP(=O)(S)O[C@H]3[C@@H](O)[C@H](n4cnc5c(N)ncnc54)O[C@@H]3COP(=O)(S)O[C@H]3[C@@H](O)[C@H](n4ccc5c(=O)[nH]c(N)nc54)O[C@@H]3COP(=O)(S)O[C@H]3[C@@H](O)[C@H](n4cnc5c(N)nc(N)nc54)O[C@@H]3COP(=O)(S)O[C@H]3[C@@H](O)[C@H](n4ccc5c(=O)[nH]c(N)nc54)O[C@@H]3COP(=O)(S)O[C@H]3[C@@H](O)[C@H](n4ccc(=O)[nH]c4=O)O[C@@H]3COP(=O)(S)O[C@H]3[C@@H](O)[C@H](n4ccc(N)nc4=O)O[C@@H]3COP(=O)(S)O[C@H]3[C@@H](O)[C@H](n4cnc5c(N)ncnc54)O[C@@H]3CO)[C@H]2O)c(=O)n1 (some centres not stated) |
